Laboratory results reported in ChEMBL document CHEMBL1126129, “Flavones. 3. Synthesis, biological activities, and conformational analysis of isoflavone derivatives and related compounds” (1992).
The source made the active and inactive calls. No cut-off for these calls is given here.

Tests used:
Rattus norvegicus [1] = experiment: Antihypertensive activity was measured as decrease in systolic blood pressure in spontaneously hypertensive rats at 75 mg/kg, po 5 hours after dosing; type: functional, Artery
Summary of the method: (§1)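 Male spontaneously hypertensive rats (Wistar-Kyoto strain), five per dose group. Systolic arterial pressure measured by indirect tail cuff. Dosing was 75 mg/kg po, or 30 mg/kg iv for one analog. Percentage fall in systolic pressure recorded at stated hours after dosing. Significance vs control at p < 0.05; non-significant falls flagged.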

Rattus norvegicus [2] = experiment: Antihypertensive activity was measured as decrease in systolic blood pressure in spontaneously hypertensive rats at 75 mg/kg, po 7.5 hours after dosing; type: functional, Artery; summary of the method: as §1
Rattus norvegicus [3] = experiment: Antihypertensive activity was measured as decrease in systolic blood pressure in spontaneously hypertensive rats at 75 mg/kg, po 2 hours after dosing; type: functional, Artery; summary of the method: as §1
Rattus norvegicus [4] = experiment: Antihypertensive activity was measured as decrease in systolic blood pressure in spontaneously hypertensive rats at 75 mg/kg, po 24 hours after dosing; type: functional, Artery; summary of the method: as §1
Rattus norvegicus [5] = experiment: In vivo inhibition of carrageenan-induced paw oedema in rats following 50 mg/kg administration.; type: functional
Summary of the method: (§2)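 Male Sprague-Dawley rats, housed 1 week, 160-200 g at test, groups of six. Dosed orally in 0.5% aqueous methocel 2 h before carrageenan challenge; controls got vehicle. Paw volume measured by mercury plethysmometer immediately and 3 h later. % inhibition = (Δcontrol − Δtest)/Δcontrol × 100, compared with control by analysis of variance. Usually one experiment per compound.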

Rattus norvegicus [6] = experiment: Antihypertensive activity was measured as decrease in systolic blood pressure in spontaneously hypertensive rats at 75 mg/kg, po 7.5 hours after dosing; NS denotes not significant; type: functional, organism-based; parameters: dose 75 mg/kg; settings: Artery; summary of the method: as §1
Rattus norvegicus [7] = experiment: Antihypertensive activity was measured as decrease in systolic blood pressure in spontaneously hypertensive rats at 75 mg/kg, po 2 hours after dosing; NS denotes not significant; type: functional, organism-based; parameters: dose 75 mg/kg; settings: Artery; summary of the method: as §1
Rattus norvegicus [8] = experiment: Antihypertensive activity was measured as decrease in systolic blood pressure in spontaneously hypertensive rats at 75 mg/kg, po 5 hours after dosing; NS denotes not significant; type: functional, organism-based; parameters: dose 75 mg/kg; settings: Artery; summary of the method: as §1
Rattus norvegicus [9] = experiment: Antihypertensive activity was measured as decrease in systolic blood pressure in spontaneously hypertensive rats at 75 mg/kg, po 24 hours after dosing; NS denotes not significant; type: functional, organism-based; parameters: dose 75 mg/kg; settings: Artery; summary of the method: as §1
Rattus norvegicus [10] = experiment: Antihypertensive activity was measured as decrease in systolic blood pressure in spontaneously hypertensive rats at 30 mg/kg, iv 2 hours after dosing; NS denotes not significant; type: functional, organism-based; parameters: dose 30 mg/kg; settings: Artery; summary of the method: as §1
Rattus norvegicus [11] = experiment: Antiinflammatory activity was measured as %inhibition of carrageenan-induced paw edema in male rats at 50 mg/kg dose; type: functional; summary of the method: as §2
Rattus norvegicus [12] = experiment: Antiinflammatory activity was measured as %inhibition of carrageenan-induced paw edema in male rats at 25 mg/kg dose; type: functional; summary of the method: as §2
Rattus norvegicus [13] = experiment: Antiinflammatory activity was measured as inhibition of carrageenan-induced paw edema in male rats at 25 mg/kg dose; type: functional; summary of the method: as §2
Rattus norvegicus [14] = experiment: Antiinflammatory activity was measured as inhibition of carrageenan-induced paw edema in male rats at 4 mg/kg dose; type: functional; summary of the method: as §2

Row | SMILES | Decrease in SBP (Rattus norvegicus [1]) | Decrease in SBP (Rattus norvegicus [2]) | inhibition in vivo at 50 mg/kg (Rattus norvegicus [5]) | Decrease in SBP (Rattus norvegicus [7]) | also measured
1 | CC(C)NCC(O)COc1ccc2c(=O)c(-c3ccccc3)c(C(C)C)oc2c1 (stereo not drawn) | 20% | 25% | 28% | – | Decrease in SBP (Rattus norvegicus [3]): 18%; Decrease in SBP (Rattus norvegicus [4]): 15%
2 | COc1c(-c2ccccc2)oc2cc(OCCCNC(C)C)ccc2c1=O | – | – | -2% | – | –
3 | O=c1cc(-c2ccccc2)oc2cc(OCCCNC3CCCC3)ccc12 | – | – | 21% | – | –
4 | CC(C)NCC(O)COc1ccc2c(=O)c(-c3ccccc3)c(C3CCCCC3)oc2c1 (stereo not drawn) | – | – | 24% | inactive | Decrease in SBP (Rattus norvegicus [6]): inactive; Decrease in SBP (Rattus norvegicus [8]): inactive; Decrease in SBP (Rattus norvegicus [9]): inactive
5 | CCCNCC(O)COc1cccc2c(=O)c(-c3ccccc3)coc12 (stereo not drawn) | – | – | – | – | Decrease in SBP (Rattus norvegicus [10]): inactive
6 | CC(C)(C)NCCCOc1ccc2c(=O)cc(-c3ccccc3)oc2c1 | – | – | 34% | – | –
7 | CN(C)CCCOc1ccc2c(=O)cc(-c3ccccc3)oc2c1 | – | – | 13% | – | –
8 | CC(C)NCC(O)COc1ccc2c(=O)c(-c3ccccc3)c(C(F)(F)F)oc2c1 (stereo not drawn) | 16% | 16% | 28% | inactive | Decrease in SBP (Rattus norvegicus [4]): 20%
9 | CC(C)NCC(O)COc1ccc2c(=O)c(-c3ccccc3)c(-c3ccccc3)oc2c1 (stereo not drawn) | 23% | 30% | – | – | inhibition in vivo at 50 mg/kg (Rattus norvegicus [11]): 24.6%; inhibition in vivo at 25 mg/kg (Rattus norvegicus [12]): 32%; Decrease in SBP (Rattus norvegicus [3]): 15%; Decrease in SBP (Rattus norvegicus [4]): 34%
10 | CCCCCNCCCOc1ccc2c(=O)cc(-c3ccccc3)oc2c1 | – | – | -9% | – | –
11 | CC(C)NCC(O)COc1ccc2c(=O)c(-c3ccccc3)c(-c3ccco3)oc2c1 (stereo not drawn) | – | 15% | 19% | inactive | Decrease in SBP (Rattus norvegicus [8]): inactive; Decrease in SBP (Rattus norvegicus [9]): inactive
12 | Clc1cccc(Cl)c1NC1=NCCN1 [CLONIDINE] | 15% | – | – | – | –
13 | CCCNCCCOc1ccc2c(=O)cc(-c3ccccc3)oc2c1 | – | – | 18% | – | –
14 | CC(C)NCCCOc1ccc2c(=O)cc(-c3ccccc3)oc2c1 | – | – | 41% | – | –
15 | O=c1cc(-c2ccccc2)oc2cc(OCCCNC3CCCCCCC3)ccc12 | – | – | 26% | – | –
16 | Cc1oc2cc(OCC(O)CNC(C)C)ccc2c(=O)c1-c1ccccc1 (stereo not drawn) | 12% | 19% | 19% | inactive | Decrease in SBP (Rattus norvegicus [4]): 17%
17 | O=c1c(-c2ccccc2)coc2cc(OCC(O)CNC3CCCCCCC3)ccc12 (stereo not drawn) | – | – | 21% | inactive | Decrease in SBP (Rattus norvegicus [6]): inactive; Decrease in SBP (Rattus norvegicus [8]): inactive; Decrease in SBP (Rattus norvegicus [9]): inactive; inhibition in vivo at 25 mg/kg (Rattus norvegicus [13]): 41%
18 | CC(C)NCC(O)COc1ccc2c(=O)c(-c3ccccc3)coc2c1 (stereo not drawn) | 11% | 14% | 33% | inactive | Decrease in SBP (Rattus norvegicus [4]): 21%
19 | CCCNCC(O)COc1ccc2c(=O)c(-c3ccccc3)c(C(F)(F)F)oc2c1 (stereo not drawn) | 11% | 12% | 22% | inactive | Decrease in SBP (Rattus norvegicus [4]): 17%
20 | Cc1oc2cc(OCC(O)C[N+](C)(C)C(C)C)ccc2c(=O)c1-c1ccccc1.[I-] (stereo not drawn) | – | 0.1% | 36% | inactive | Decrease in SBP (Rattus norvegicus [8]): inactive; Decrease in SBP (Rattus norvegicus [9]): inactive
21 | CC(C)NCC(O)COc1ccc2c(=O)c(-c3ccccc3)c(Cc3ccccc3)oc2c1 (stereo not drawn) | – | – | -3.4% | inactive | Decrease in SBP (Rattus norvegicus [6]): inactive; Decrease in SBP (Rattus norvegicus [8]): inactive; Decrease in SBP (Rattus norvegicus [9]): inactive
22 | Cc1oc2cc(OCC(O)CN(C)C(C)C)ccc2c(=O)c1-c1ccccc1 (stereo not drawn) | – | – | 19% | inactive | Decrease in SBP (Rattus norvegicus [6]): inactive; Decrease in SBP (Rattus norvegicus [8]): inactive; Decrease in SBP (Rattus norvegicus [9]): inactive
23 | COc1ccc2c(c1)c(CC(=O)O)c(C)n2C(=O)c1ccc(Cl)cc1 [INDOMETHACIN] | – | – | – | – | Inhibition (Rattus norvegicus [14]): 44.6%
24 | CC(C)NCC(O)COc1ccc2c(=O)cc(-c3ccccc3)oc2c1 (stereo not drawn) | 18% | 23% | – | – | inhibition in vivo at 50 mg/kg (Rattus norvegicus [11]): 14.5%; Decrease in SBP (Rattus norvegicus [3]): 12%; Decrease in SBP (Rattus norvegicus [4]): 16%
